From ChEMBL document CHEMBL3045116, “Synthesis and biological evaluation of 2-(5-substituted-1-((diethylamino)methyl)-2-oxoindolin-3-ylidene)-N-substituted-hydrazinecarbothioamides” (Med Chem Res, 2013)
pEC50, pIC50: −log10 of the molar value.

Assays:
Influenza B virus = assay: Antiviral activity against Influenza B virus infected in MDCK cells assessed as reduction of virus-induced cytopathic effect after 3 days by colorimetric formazan-based MTS assay; assay type: functional, organism-based; settings: 72 h
Method in brief: (§1)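 Confluent cell monolayers were infected with 100 CCID50 of virus, and serial dilutions of compound were added at the time of infection.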

Influenza A virus H3N2 = assay: Antiviral activity against Influenza A virus H3N2 infected MDCK cells assessed as reduction of virus-induced cytopathic effect after 3 days by colorimetric formazan-based MTS assay; assay type: functional, organism-based; settings: 72 h; method in brief: as §1
Influenza A virus = assay: Antiviral activity against Unidentified Influenza A virus (H1N1) infected MDCK cells assessed as reduction of virus-induced cytopathic effect after 3 days by colorimetric formazan-based MTS assay; assay type: functional, organism-based; settings: 72 h; method in brief: as §1
[1] = (§2) Cytotoxicity against MDCK cells assessed as change in cellular morphology; assay type: cell-based, Canis lupus familiaris; settings: dog, MDCK cells
Method in brief: (§3)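 Uninfected cells were exposed to compound in parallel with the antiviral cultures. The read-out is the minimum cytotoxic concentration that causes a microscopically detectable alteration of normal cell morphology.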

MDCK = assay: as §2; assay type: cell-based, Canis lupus familiaris; settings: dog, mdck; method in brief: as §3
Human alphaherpesvirus 1 [2] = assay: Antiviral activity against Human herpesvirus 1 strain KOS infected human HEL cells assessed as reduction of virus-induced cytopathic effect after 3 days by colorimetric formazan-based MTS assay; assay type: functional, organism-based; settings: Human alphaherpesvirus 1, KOS, 72 h; method in brief: as §1
Felid alphaherpesvirus 1 = assay: Antiviral activity against Felid herpesvirus 1 infected cat CRFK cells assessed as reduction of virus-induced cytopathic effect after 3 days by colorimetric formazan-based MTS assay; assay type: functional, organism-based; settings: Felid alphaherpesvirus 1, CRFK, 72 h
Method in brief: (§4)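 Cells grown to confluency in 96-well plates ([…], Vero for lines 9–10) were infected with 100 CCID50 of virus, and serial compound dilutions were added at infection. Plates were incubated at 37 °C for 3 days, until complete CPE appeared in untreated virus controls.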

[3] = tested on: Feline infectious peritonitis virus; assay: Antiviral activity against Feline Infectious peritonitis virus infected cat CRFK cells assessed as reduction of virus-induced cytopathic effect after 3 days by colorimetric formazan-based MTS assay; assay type: functional, organism-based; settings: Alphacoronavirus 1, CRFK, 72 h; method in brief: as §1
[4] = Cytotoxicity against Felis catus (cat) CRFK cells assessed as change in cellular morphology; assay type: cell-based; settings: crfk; method in brief: as §3
[5] = Inhibition of beta lactamase assessed as increase in time taken for iodine decolorization relative to control; parameters: concentration or dose not given beside the values; settings: concentration not given here
[6] = Inhibition of beta lactamase assessed as time for decolorization of iodine (reference value: 79.5 secs)
CCRF-CEM = assay: Cytotoxicity against Homo sapiens (human) CEM cells assessed as growth inhibition after 72 hr by coulter counter analysis; assay type: functional, cell-based
Method in brief: (§5)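 Cells in growth medium were allowed to proliferate with variable compound amounts at 37 °C in a humidified CO2 atmosphere. Incubation ran 48 h for L1210, 72 h for CEM and 96 h for HeLa. Cells were then counted with a Coulter counter.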

L1210 = assay: Cytotoxicity against Mus musculus (mouse) L1210 cells assessed as growth inhibition after 48 hr by coulter counter analysis; assay type: functional, cell-based; settings: L1210, 48 h; method in brief: as §5
Punta Toro virus = assay: Antiviral activity against Punta Toro virus infected in African green monkey Vero cells assessed as reduction of virus-induced cytopathic effect after 3 days by colorimetric formazan-based MTS assay; assay type: functional, organism-based; settings: 72 h; method in brief: as §1
Coxsackievirus B4 [7] = assay: Antiviral activity against Human coxsackievirus B4 infected African green monkey Vero cells assessed as reduction of virus-induced cytopathic effect after 3 days by colorimetric formazan-based MTS assay; assay type: functional, organism-based; settings: Enterovirus B, 72 h; method in brief: as §1
Respirovirus muris = assay: Antiviral activity against Sendai virus infected African green monkey Vero cells assessed as reduction of virus-induced cytopathic effect after 3 days by colorimetric formazan-based MTS assay; assay type: functional, organism-based; settings: 72 h
[8] = tested on: Mammalian orthoreovirus 1; assay: Antiviral activity against Mammalian orthoreovirus 1 infected African green monkey Vero cells assessed as reduction of virus-induced cytopathic effect after 3 days by colorimetric formazan-based MTS assay; assay type: functional, organism-based; settings: Mammalian orthoreovirus 1, Vero, 72 h; method in brief: as §4
Human respirovirus 3 = assay: Antiviral activity against Human parainfluenza virus 3 infected African green monkey Vero cells assessed as reduction of virus-induced cytopathic effect after 3 days by colorimetric formazan-based MTS assay; assay type: functional, organism-based; settings: Human respirovirus 3, Vero, 72 h; method in brief: as §4
[9] = Cytotoxicity against Chlorocebus aethiops (African green monkey) Vero cells assessed as change in cellular morphology; assay type: cell-based; settings: chlorocebus sabaeus
[10] = tested on: Respiratory syncytial virus; assay: Antiviral activity against Respiratory syncytial virus infected human HeLa cells assessed as reduction of virus-induced cytopathic effect after 3 days by colorimetric formazan-based MTS assay; assay type: functional, organism-based; settings: 72 h; method in brief: as §1
[11] = tested on: Vesicular stomatitis virus; assay: Antiviral activity against Vesicular stomatitis virus infected human HeLa cells assessed as reduction of virus-induced cytopathic effect after 3 days by colorimetric formazan-based MTS assay; assay type: functional, organism-based; settings: 72 h; method in brief: as §1
Coxsackievirus B4 [12] = assay: Antiviral activity against Human coxsackievirus B4 infected human HeLa cells assessed as reduction of virus-induced cytopathic effect after 3 days by colorimetric formazan-based MTS assay; assay type: functional, organism-based; settings: Enterovirus B, 72 h; method in brief: as §1
[13] = (§6) Cytotoxicity against Homo sapiens (human) HeLa cells assessed as change in cellular morphology; assay type: cell-based; settings: HeLa cells; method in brief: as §3
HeLa = assay: as §6; assay type: cell-based; settings: hela; method in brief: as §3
Human alphaherpesvirus 1 [14] = assay: Antiviral activity against acyclovir-resistant thymidine kinase negative Human herpesvirus 1 strain KOS infected human HEL cells assessed as reduction of virus-induced cytopathic effect after 3 days by colorimetric formazan-based MTS assay; assay type: functional, organism-based; settings: Human alphaherpesvirus 1, KOS, 72 h; method in brief: as §1
[15] = tested on: Vesicular stomatitis virus; assay: Antiviral activity against Vesicular stomatitis virus infected human HEL cells assessed as reduction of virus-induced cytopathic effect after 3 days by colorimetric formazan-based MTS assay; assay type: functional, organism-based; settings: 72 h; method in brief: as §1
Vaccinia virus = assay: Antiviral activity against Vaccinia virus infected human HEL cells assessed as reduction of virus-induced cytopathic effect after 3 days by colorimetric formazan-based MTS assay; assay type: functional, organism-based; settings: Orthopoxvirus vaccinia, 72 h; method in brief: as §1
Human alphaherpesvirus 2 = assay: Antiviral activity against Human herpesvirus 2 strain G infected human HEL cells assessed as reduction of virus-induced cytopathic effect after 3 days by colorimetric formazan-based MTS assay; assay type: functional, organism-based; settings: Human alphaherpesvirus 2, strain G, 72 h; method in brief: as §1
[16] = Cytotoxicity against Homo sapiens (human) HEL cells assessed as change in cellular morphology; assay type: cell-based
Candida albicans = assay: Antifungal activity against Candida albicans assessed as growth inhibition at 50 ug/ml by cup-plate method (reference value: 8 to 10 mm); assay type: functional; settings: read-out: DIZ
Aspergillus niger = assay: Antifungal activity against Aspergillus niger assessed as growth inhibition at 50 ug/ml by cup-plate method (reference value: 8 to 10 mm); assay type: functional; settings: read-out: DIZ
Salmonella typhi = assay: Antibacterial activity against Salmonella enterica subsp. enterica serovar Typhi assessed as growth inhibition at 50 ug/ml by cup-plate method (reference value: 8 to 10 mm); assay type: functional; settings: read-out: DIZ
Proteus vulgaris = assay: Antibacterial activity against Proteus vulgaris assessed as growth inhibition at 50 ug/ml by cup-plate method (reference value: 8 to 10 mm); assay type: functional; settings: read-out: DIZ
Escherichia coli = assay: Antibacterial activity against Escherichia coli assessed as growth inhibition at 50 ug/ml by cup-plate method (reference value: 8 to 10 mm); assay type: functional; settings: read-out: DIZ
Bacillus subtilis = assay: Antibacterial activity against Bacillus subtilis assessed as growth inhibition at 50 ug/ml by cup-plate method (reference value: 8 to 10 mm); assay type: functional; settings: read-out: DIZ
Klebsiella pneumoniae = assay: Antibacterial activity against Klebsiella pneumoniae assessed as growth inhibition at 50 ug/ml by cup-plate method (reference value: 8 to 10 mm); assay type: functional; settings: read-out: DIZ
Staphylococcus aureus = assay: Antibacterial activity against Staphylococcus aureus assessed as growth inhibition at 50 ug/ml by cup-plate method (reference value: 8 to 10 mm); assay type: functional; settings: read-out: DIZ

Row | Structure (SMILES) | pEC50 (Influenza B virus) | pEC50 (Influenza A virus H3N2) | pEC50 (Influenza A virus) | MCC [1] [µM] | CC50 (MDCK) [µM] | pEC50 (Human alphaherpesvirus 1 [2]) | pEC50 (Felid alphaherpesvirus 1) | pEC50 [3] | CC50 [4] [µM] | inhibition [5] [%] | TIME [6] [h] | pIC50 (CCRF-CEM) | pIC50 (L1210) | pEC50 (Punta Toro virus) | pEC50 (Coxsackievirus B4 [7]) | pEC50 (Respirovirus muris) | pEC50 (Human alphaherpesvirus 1 [14]) | pEC50 [15] | pEC50 (Human alphaherpesvirus 2) | MCC [16] [µM] | further results
1 | NC12CC3CC(CC(C3)C1)C2 [AMANTADINE] | < 3.30 | 5.82 | 4.18 | > 500 | > 500 |  |  |  |  |  |  |  |  |  |  |  |  |  |  |  | 
2 | CCN(CC)CN1C(=O)/C(=N/NC(=S)Nc2ccc(Cl)cc2)c2ccccc21 | < 6.80 | < 6.80 | < 6.80 | 0.8 | 0.4 | 4.82 | < 6.10 | < 6.10 | 4 | 38.7 | 0.036 | 5.00 | 4.96 | < 5.40 | < 5.40 | < 5.40 | ≤ 4.70 | < 4.70 | 4.82 | 100 | pEC50 [8]: < 5.40; pEC50 (Human respirovirus 3): < 5.40; MCC [9]: 20 µM; pEC50 [10]: < 5.40; pEC50 [11]: < 5.40; pEC50 (Coxsackievirus B4 [12]): < 5.40; MCC [13]: ≥ 4 µM; CC50 (HeLa): 9.8 µM; pEC50 (Vaccinia virus): ≤ 4.70; zone of inhibition at 50 µg/mL (Candida albicans): 11 mm; zone of inhibition at 50 µg/mL (Aspergillus niger): 11 mm; zone of inhibition at 50 µg/mL (Salmonella typhi): 11 mm; zone of inhibition at 50 µg/mL (Proteus vulgaris): 11 mm; zone of inhibition at 50 µg/mL (Escherichia coli): 21 mm; zone of inhibition at 50 µg/mL (Bacillus subtilis): 21 mm; zone of inhibition at 50 µg/mL (Klebsiella pneumoniae): 11 mm; zone of inhibition at 50 µg/mL (Staphylococcus aureus): 11 mm
3 | CCN(CC)CN1C(=O)/C(=N/NC(N)=S)c2ccccc21 | < 4.70 | < 4.70 | < 4.70 | 100 | 85.8 | < 4.00 | < 4.70 | < 4.70 | 73.8 | 38.2 | 0.0357 | 3.79 | 3.92 | < 4.00 | < 4.00 | < 4.00 | < 4.00 | < 4.00 | < 4.00 | > 100 | pEC50 [8]: < 4.00; pEC50 (Human respirovirus 3): < 4.00; MCC [9]: > 100 µM; pEC50 [10]: < 4.00; pEC50 [11]: < 4.00; pEC50 (Coxsackievirus B4 [12]): < 4.00; MCC [13]: > 100 µM; CC50 (HeLa): > 100 µM; pEC50 (Vaccinia virus): < 4.00; zone of inhibition at 50 µg/mL (Candida albicans): 11 mm; zone of inhibition at 50 µg/mL (Aspergillus niger): 11 mm; zone of inhibition at 50 µg/mL (Salmonella typhi): 11 mm; zone of inhibition at 50 µg/mL (Proteus vulgaris): 11 mm; zone of inhibition at 50 µg/mL (Escherichia coli): 11 mm; zone of inhibition at 50 µg/mL (Bacillus subtilis): 11 mm; zone of inhibition at 50 µg/mL (Klebsiella pneumoniae): 11 mm; zone of inhibition at 50 µg/mL (Staphylococcus aureus): 11 mm
4 | CC(N)C12CC3CC(CC(C3)C1)C2 (stereo not drawn) [RIMANTADINE] | < 4.00 | 7.10 | 4.62 | 500 | 259 |  |  |  |  |  |  |  |  |  |  |  |  |  |  |  | 
5 | CCN(CC)CN1C(=O)/C(=N/NC(N)=S)c2cc(Cl)ccc21 | < 4.70 | < 4.70 | < 4.70 | 100 | 78.3 | < 4.00 | < 4.00 | < 4.00 | > 100 | 34.6 | 0.0338 | 4.15 | 3.83 | < 4.00 | < 4.00 | < 4.00 | < 4.00 | < 4.00 | < 4.00 | > 100 | pEC50 [8]: < 4.00; pEC50 (Human respirovirus 3): < 4.00; MCC [9]: > 100 µM; pEC50 [10]: < 4.00; pEC50 [11]: < 4.00; pEC50 (Coxsackievirus B4 [12]): < 4.00; MCC [13]: > 100 µM; CC50 (HeLa): > 100 µM; pEC50 (Vaccinia virus): 4.70; zone of inhibition at 50 µg/mL (Candida albicans): 11 mm; zone of inhibition at 50 µg/mL (Aspergillus niger): 11 mm; zone of inhibition at 50 µg/mL (Salmonella typhi): 11 mm; zone of inhibition at 50 µg/mL (Proteus vulgaris): 11 mm; zone of inhibition at 50 µg/mL (Escherichia coli): 11 mm; zone of inhibition at 50 µg/mL (Bacillus subtilis): 11 mm; zone of inhibition at 50 µg/mL (Klebsiella pneumoniae): 11 mm; zone of inhibition at 50 µg/mL (Staphylococcus aureus): 21 mm
6 | Nc1ccn(C[C@@H](CO)OCP(=O)(O)O)c(=O)n1 [CIDOFOVIR] |  |  |  |  |  | 5.30 |  |  |  |  |  |  |  |  |  |  | 5.22 | < 3.60 | 5.82 | > 250 | 
7 | O=C(O)[C@H]1/C(=C/CO)O[C@@H]2CC(=O)N21 |  |  |  |  |  |  |  |  |  | 67 | 0.0668 |  |  |  |  |  |  |  |  |  | 
